Reference: ChEMBL document CHEMBL4689842, “EUbOPEN Chemogenomics Library wave 1” (2021)

Test system: HEK-293T
Experiment: Multiplex assay against HEK293T;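 as to Population Tubulin-Different-Phenotype (%): share of the cells with healthy nuclei that show this phenotype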
Assay type: toxicity, cell-based
Details: human
Summary of the method: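 Live cells carried four stains from seeding: Hoechst33342, BioTracker Green Microtubule Cytoskeleton Dye, MitoTracker Red and Annexin V Alexa Fluor 680. They were imaged on a CQ1 microscope at 37°C and 5% CO2 after compound addition. Using CellPathfinder machine-learning gating, cells were split into Hoechst high-intensity objects or normal cells, normal cells into healthy, pyknosed or fragmented nuclei, and pyknosed cells into mitotic or apoptotic; tubulin, mitochondrial-mass and membrane-permeability phenotypes are per cents of healthy-nucleus cells.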

[1] = 12 h, 1 µM, compound concentration 1 uM, replicate 1
[2] = 12 h, 1 µM, compound concentration 1 uM, replicate 2
[3] = 12 h, 10 µM, compound concentration 10 uM, replicate 1
[4] = 12 h, 10 µM, compound concentration 10 uM, replicate 2
[5] = 24 h, 1 µM, compound concentration 1 uM, replicate 1
[6] = 24 h, 1 µM, compound concentration 1 uM, replicate 2
[7] = 24 h, 10 µM, compound concentration 10 uM, replicate 1
[8] = 24 h, 10 µM, compound concentration 10 uM, replicate 2
[9] = 48 h, 1 µM, compound concentration 1 uM, replicate 1
[10] = 48 h, 1 µM, compound concentration 1 uM, replicate 2
[11] = 48 h, 10 µM, compound concentration 10 uM, replicate 1
[12] = 48 h, 10 µM, compound concentration 10 uM, replicate 2

O=C1NC(=O)C(c2cnc3ccccn23)=C1c1cn2c3c(cc(F)cc13)CN(C(=O)N1CCCCC1)CC2 [LY-2090314]
Population Apoptotic (%) [1]: 46% | Population Fragmented Nuclei (%) [1]: 8% | Population Healthy Nuclei (%) [1]: 18% | Population Hoechst High Intensity Objects (%) [1]: 16% | Population Membrane Permeable-Phenotype (%) [1]: 10% | Population Mitochondria Different-Phenotype (%) [1]: 93% | Population Mitotic Cells (%) [1]: 53% | Population Normal (%) [1]: 83% | Population Pyknosed Nuclei (%) [1]: 73% | Population Tubulin-Different-Phenotype (%) [1]: 89% | Total Cell Count [1]: 191 | Population Apoptotic (%) [2]: 26% | Population Fragmented Nuclei (%) [2]: 6% | Population Healthy Nuclei (%) [2]: 31% | Population Hoechst High Intensity Objects (%) [2]: 7% | Population Membrane Permeable-Phenotype (%) [2]: 16% | Population Mitochondria Different-Phenotype (%) [2]: 51% | Population Mitotic Cells (%) [2]: 73% | Population Normal (%) [2]: 92% | Population Pyknosed Nuclei (%) [2]: 62% | Population Tubulin-Different-Phenotype (%) [2]: 61% | Total Cell Count [2]: 210 | Population Apoptotic (%) [3]: 76% | Population Fragmented Nuclei (%) [3]: 8% | Population Healthy Nuclei (%) [3]: 18% | Population Hoechst High Intensity Objects (%) [3]: 17% | Population Membrane Permeable-Phenotype (%) [3]: 0% | Population Mitochondria Different-Phenotype (%) [3]: 100% | Population Mitotic Cells (%) [3]: 23% | Population Normal (%) [3]: 82% | Population Pyknosed Nuclei (%) [3]: 73% | Population Tubulin-Different-Phenotype (%) [3]: 96% | Total Cell Count [3]: 186 | Population Apoptotic (%) [4]: 58% | Population Fragmented Nuclei (%) [4]: 6% | Population Healthy Nuclei (%) [4]: 5% | Population Hoechst High Intensity Objects (%) [4]: 8% | Population Membrane Permeable-Phenotype (%) [4]: 14% | Population Mitochondria Different-Phenotype (%) [4]: 85% | Population Mitotic Cells (%) [4]: 41% | Population Normal (%) [4]: 91% | Population Pyknosed Nuclei (%) [4]: 87% | Population Tubulin-Different-Phenotype (%) [4]: 85% | Total Cell Count [4]: 135 | Population Apoptotic (%) [5]: 53% | Population Fragmented Nuclei (%) [5]: 13% | Population Healthy Nuclei (%) [5]: 26% | Population Hoechst High Intensity Objects (%) [5]: 17% | Population Membrane Permeable-Phenotype (%) [5]: 6% | Population Mitochondria Different-Phenotype (%) [5]: 93% | Population Mitotic Cells (%) [5]: 46% | Population Normal (%) [5]: 82% | Population Pyknosed Nuclei (%) [5]: 59% | Population Tubulin-Different-Phenotype (%) [5]: 79% | Total Cell Count [5]: 198 | Population Apoptotic (%) [6]: 29% | Population Fragmented Nuclei (%) [6]: 5% | Population Healthy Nuclei (%) [6]: 44% | Population Hoechst High Intensity Objects (%) [6]: 6% | Population Membrane Permeable-Phenotype (%) [6]: 8% | Population Mitochondria Different-Phenotype (%) [6]: 42% | Population Mitotic Cells (%) [6]: 70% | Population Normal (%) [6]: 93% | Population Pyknosed Nuclei (%) [6]: 50% | Population Tubulin-Different-Phenotype (%) [6]: 66% | Total Cell Count [6]: 256 | Population Apoptotic (%) [7]: 86% | Population Healthy Nuclei (%) [7]: 38% | Population Hoechst High Intensity Objects (%) [7]: 14% | Population Membrane Permeable-Phenotype (%) [7]: 1% | Population Mitotic Cells (%) [7]: 13% | Population Normal (%) [7]: 85% | Population Pyknosed Nuclei (%) [7]: 52% | Total Cell Count [7]: 187 | Population Apoptotic (%) [8]: 77% | Population Fragmented Nuclei (%) [8]: 8% | Population Healthy Nuclei (%) [8]: 30% | Population Hoechst High Intensity Objects (%) [8]: 8% | Population Membrane Permeable-Phenotype (%) [8]: 2% | Population Mitochondria Different-Phenotype (%) [8]: 100% | Population Mitotic Cells (%) [8]: 22% | Population Normal (%) [8]: 91% | Population Pyknosed Nuclei (%) [8]: 61% | Population Tubulin-Different-Phenotype (%) [8]: 95% | Total Cell Count [8]: 148 | Population Apoptotic (%) [9]: 52% | Population Fragmented Nuclei (%) [9]: 15% | Population Healthy Nuclei (%) [9]: 39% | Population Hoechst High Intensity Objects (%) [9]: 14% | Population Membrane Permeable-Phenotype (%) [9]: 1% | Population Mitochondria Different-Phenotype (%) [9]: 67% | Population Mitotic Cells (%) [9]: 47% | Population Normal (%) [9]: 85% | Population Pyknosed Nuclei (%) [9]: 44% | Population Tubulin-Different-Phenotype (%) [9]: 73% | Total Cell Count [9]: 230 | Population Apoptotic (%) [10]: 29% | Population Fragmented Nuclei (%) [10]: 3% | Population Healthy Nuclei (%) [10]: 68% | Population Hoechst High Intensity Objects (%) [10]: 8% | Population Membrane Permeable-Phenotype (%) [10]: 12% | Population Mitochondria Different-Phenotype (%) [10]: 24% | Population Mitotic Cells (%) [10]: 70% | Population Normal (%) [10]: 91% | Population Pyknosed Nuclei (%) [10]: 27% | Population Tubulin-Different-Phenotype (%) [10]: 57% | Total Cell Count [10]: 309 | Population Apoptotic (%) [11]: 80% | Population Fragmented Nuclei (%) [11]: 11% | Population Hoechst High Intensity Objects (%) [11]: 12% | Population Membrane Permeable-Phenotype (%) [11]: 0% | Population Mitochondria Different-Phenotype (%) [11]: 99% | Population Mitotic Cells (%) [11]: 19% | Population Normal (%) [11]: 87% | Population Pyknosed Nuclei (%) [11]: 23% | Total Cell Count [11]: 200 | Population Apoptotic (%) [12]: 78% | Population Fragmented Nuclei (%) [12]: 7% | Population Healthy Nuclei (%) [12]: 65% | Population Hoechst High Intensity Objects (%) [12]: 5% | Population Membrane Permeable-Phenotype (%) [12]: 5% | Population Mitochondria Different-Phenotype (%) [12]: 95% | Population Mitotic Cells (%) [12]: 21% | Population Normal (%) [12]: 94% | Population Pyknosed Nuclei (%) [12]: 27% | Population Tubulin-Different-Phenotype (%) [12]: 97% | Total Cell Count [12]: 159

CCOc1cc2ncc(C#N)c(Nc3ccc(OCc4ccccn4)c(Cl)c3)c2cc1NC(=O)/C=C/CN(C)C [NERATINIB]
Population Apoptotic (%) [1]: 50% | Population Fragmented Nuclei (%) [1]: 20% | Population Healthy Nuclei (%) [1]: 24% | Population Hoechst High Intensity Objects (%) [1]: 20% | Population Membrane Permeable-Phenotype (%) [1]: 0% | Population Mitochondria Different-Phenotype (%) [1]: 85% | Population Mitotic Cells (%) [1]: 50% | Population Normal (%) [1]: 79% | Population Pyknosed Nuclei (%) [1]: 55% | Population Tubulin-Different-Phenotype (%) [1]: 55% | Total Cell Count [1]: 254 | Population Apoptotic (%) [2]: 21% | Population Fragmented Nuclei (%) [2]: 25% | Population Healthy Nuclei (%) [2]: 46% | Population Hoechst High Intensity Objects (%) [2]: 19% | Population Membrane Permeable-Phenotype (%) [2]: 3% | Population Mitochondria Different-Phenotype (%) [2]: 15% | Population Mitotic Cells (%) [2]: 78% | Population Normal (%) [2]: 80% | Population Pyknosed Nuclei (%) [2]: 27% | Population Tubulin-Different-Phenotype (%) [2]: 15% | Total Cell Count [2]: 471 | Population Apoptotic (%) [3]: 43% | Population Fragmented Nuclei (%) [3]: 25% | Population Healthy Nuclei (%) [3]: 52% | Population Hoechst High Intensity Objects (%) [3]: 29% | Population Mitochondria Different-Phenotype (%) [3]: 22% | Population Mitotic Cells (%) [3]: 56% | Population Normal (%) [3]: 70% | Population Pyknosed Nuclei (%) [3]: 21% | Population Tubulin-Different-Phenotype (%) [3]: 23% | Total Cell Count [3]: 1420 | Population Apoptotic (%) [4]: 33% | Population Fragmented Nuclei (%) [4]: 30% | Population Healthy Nuclei (%) [4]: 50% | Population Hoechst High Intensity Objects (%) [4]: 27% | Population Membrane Permeable-Phenotype (%) [4]: 3% | Population Mitochondria Different-Phenotype (%) [4]: 11% | Population Mitotic Cells (%) [4]: 66% | Population Normal (%) [4]: 72% | Population Pyknosed Nuclei (%) [4]: 18% | Population Tubulin-Different-Phenotype (%) [4]: 15% | Total Cell Count [4]: 844 | Population Apoptotic (%) [5]: 55% | Population Fragmented Nuclei (%) [5]: 19% | Population Healthy Nuclei (%) [5]: 20% | Population Hoechst High Intensity Objects (%) [5]: 20% | Population Membrane Permeable-Phenotype (%) [5]: 2% | Population Mitochondria Different-Phenotype (%) [5]: 80% | Population Mitotic Cells (%) [5]: 44% | Population Normal (%) [5]: 79% | Population Pyknosed Nuclei (%) [5]: 59% | Population Tubulin-Different-Phenotype (%) [5]: 61% | Total Cell Count [5]: 262 | Population Apoptotic (%) [6]: 20% | Population Fragmented Nuclei (%) [6]: 26% | Population Healthy Nuclei (%) [6]: 50% | Population Hoechst High Intensity Objects (%) [6]: 16% | Population Mitochondria Different-Phenotype (%) [6]: 24% | Population Mitotic Cells (%) [6]: 80% | Population Normal (%) [6]: 83% | Population Pyknosed Nuclei (%) [6]: 22% | Population Tubulin-Different-Phenotype (%) [6]: 24% | Total Cell Count [6]: 531 | Population Apoptotic (%) [7]: 50% | Population Fragmented Nuclei (%) [7]: 25% | Population Healthy Nuclei (%) [7]: 50% | Population Hoechst High Intensity Objects (%) [7]: 30% | Population Membrane Permeable-Phenotype (%) [7]: 1% | Population Mitochondria Different-Phenotype (%) [7]: 19% | Population Mitotic Cells (%) [7]: 49% | Population Normal (%) [7]: 69% | Population Pyknosed Nuclei (%) [7]: 23% | Population Tubulin-Different-Phenotype (%) [7]: 19% | Total Cell Count [7]: 1427 | Population Apoptotic (%) [8]: 42% | Population Fragmented Nuclei (%) [8]: 31% | Population Healthy Nuclei (%) [8]: 49% | Population Hoechst High Intensity Objects (%) [8]: 25% | Population Membrane Permeable-Phenotype (%) [8]: 0% | Population Mitochondria Different-Phenotype (%) [8]: 12% | Population Mitotic Cells (%) [8]: 57% | Population Normal (%) [8]: 74% | Population Pyknosed Nuclei (%) [8]: 18% | Population Tubulin-Different-Phenotype (%) [8]: 14% | Total Cell Count [8]: 857 | Population Apoptotic (%) [9]: 62% | Population Fragmented Nuclei (%) [9]: 23% | Population Healthy Nuclei (%) [9]: 17% | Population Hoechst High Intensity Objects (%) [9]: 23% | Population Membrane Permeable-Phenotype (%) [9]: 2% | Population Mitochondria Different-Phenotype (%) [9]: 56% | Population Mitotic Cells (%) [9]: 37% | Population Normal (%) [9]: 76% | Population Pyknosed Nuclei (%) [9]: 58% | Population Tubulin-Different-Phenotype (%) [9]: 29% | Total Cell Count [9]: 277 | Population Apoptotic (%) [10]: 17% | Population Fragmented Nuclei (%) [10]: 21% | Population Healthy Nuclei (%) [10]: 62% | Population Hoechst High Intensity Objects (%) [10]: 15% | Population Mitochondria Different-Phenotype (%) [10]: 14% | Population Mitotic Cells (%) [10]: 82% | Population Normal (%) [10]: 84% | Population Pyknosed Nuclei (%) [10]: 16% | Population Tubulin-Different-Phenotype (%) [10]: 27% | Total Cell Count [10]: 609 | Population Apoptotic (%) [11]: 52% | Population Fragmented Nuclei (%) [11]: 29% | Population Healthy Nuclei (%) [11]: 46% | Population Hoechst High Intensity Objects (%) [11]: 32% | Population Membrane Permeable-Phenotype (%) [11]: 0% | Population Mitochondria Different-Phenotype (%) [11]: 15% | Population Mitotic Cells (%) [11]: 47% | Population Normal (%) [11]: 67% | Population Pyknosed Nuclei (%) [11]: 23% | Population Tubulin-Different-Phenotype (%) [11]: 16% | Total Cell Count [11]: 1487 | Population Apoptotic (%) [12]: 42% | Population Fragmented Nuclei (%) [12]: 32% | Population Healthy Nuclei (%) [12]: 51% | Population Hoechst High Intensity Objects (%) [12]: 24% | Population Mitochondria Different-Phenotype (%) [12]: 16% | Population Mitotic Cells (%) [12]: 58% | Population Normal (%) [12]: 75% | Population Pyknosed Nuclei (%) [12]: 16% | Population Tubulin-Different-Phenotype (%) [12]: 21% | Total Cell Count [12]: 828
